Measurements reported in ChEMBL document CHEMBL1136006, “New PET imaging agent for the serotonin transporter: [(18)F]ACF (2-[(2-amino-4-chloro-5-fluorophenyl)thio]-N,N-dimethyl-benzenmethanamine)” (J Med Chem, 2002).

Experiments:
[1] = system: Rattus norvegicus; assay: Effect of pretreatment with nisoxatine with a dose of 2 mg/kg (i.v.) on specific binding of [18F]ACF in rat brain remainder; assay type: ADME, organism-based; parameters: dose 2 mg/kg, route intravenous; details: in vivo, iv
Outline: (§1)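 Rats pretreated iv with drug (2 mg/kg) or saline 5 min before iv [18F]ACF (50 μCi). Sacrificed 1 h after tracer. Brain regions were dissected, weighed and counted, and % dose/g was calculated against a diluted initial dose. Drug-treated rats were compared with saline controls by ANOVA/Dunnett's test (p<0.05). Three rats per point, average ± SD.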

[2] = species on record: Rattus norvegicus; assay: Organ distribution of [18F]ACF radiolabeled compound in rat heart after 2 min; assay type: ADME, organism-based; details: in vivo
Outline: (§2)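 Rats, three per time point, under ether anesthesia; 30 μCi tracer in 0.2 mL saline injected into femoral vein. Sacrificed by cardiac excision under ether at 2, 30, 60, 120 or 240 min. Organs removed, weighed and counted; % dose/organ calculated against counts of 1% of initial dose counted at the same time. Average of three rats ± SD.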

[3] = species on record: Rattus norvegicus; assay: Regional brain distribution of [18F]-ACF radiolabeled compound in rat hippocampus after 30 min; assay type: ADME, organism-based; details: in vivo, 0.5 h
Outline: (§3)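 Rats (three per group) under ether anesthesia got 30 μCi tracer in 0.2 mL saline into the femoral vein and were killed by cardiac excision at the stated time. Cortex, striatum, hippocampus, cerebellum, hypothalamus and the rest of brain were dissected, weighed and gamma counted. %dose/g was taken against counts of a diluted initial dose. Regional ratios are each region's %dose/g over cerebellum's. Mean ± SD.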

[4] = species on record: Rattus norvegicus; assay: Organ distribution of [18F]-ACF radiolabeled compound in rat lung after 30 min; assay type: ADME, organism-based; details: in vivo, 0.5 h
Outline: (§4)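 Under ether anesthesia, 30 μCi no-carrier-added tracer in 0.2 mL saline injected into the femoral vein. Rats killed by cardiac excision at the stated time. Organs were removed, weighed and counted; % dose/organ was calculated against counts of a 1% initial-dose standard. Three rats per time, average ± SD.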

[5] = species on record: Rattus norvegicus; assay: Ratio of regional brain distribution of [18F]-ACF radiolabeled compound in rat cerebellum to that of cerebellum after 2 min; assay type: ADME, organism-based; details: in vivo
Outline: (§5)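 Rats, three per time point, given 30 μCi tracer in 0.2 mL saline into femoral vein under ether anesthesia; killed at 2, 30, 60, 120 or 240 min. Cortex, striatum, hippocampus, cerebellum, hypothalamus and rest of brain dissected, weighed, counted; % dose/g against diluted initial dose, then each region divided by cerebellum. Average of three rats ± SD.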

[6] = system: Rattus norvegicus; assay: Ratio of effect of pretreatment with methylphenidate with a dose of 2 mg/kg (i.v.) on specific binding of [18F]ACF in rat brain hippocampus to that of cerebellum; assay type: ADME, organism-based; parameters: dose 2 mg/kg, route intravenous; details: in vivo, iv
Outline: (§6)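 Rats (three per point) pretreated iv with competing drug at 2 mg/kg or saline (control) 5 min before iv [18F]ACF (50 μCi). At 1 h post tracer, brain regions (cortex, striatum, hippocampus, cerebellum, hypothalamus, remainder) dissected, weighed, counted as % dose/g and expressed as ratio to cerebellum. Average ± SD; ANOVA with Dunnett's test vs saline controls, p < 0.05.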

[7] = species on record: Rattus norvegicus; assay: Organ distribution of [18F]-ACF radiolabeled compound in rat spleen after 30 min; assay type: ADME, organism-based; details: in vivo, 0.5 h; outline: as §4
[8] = species on record: Rattus norvegicus; assay: Regional brain distribution of [18F]ACF radiolabeled compound in rat cerebellum after 60 min; assay type: ADME, organism-based; details: in vivo, 1 h; outline: as §3
[9] = species on record: Rattus norvegicus; assay: Organ distribution of [18F]ACF radiolabeled compound in rat heart after 60 min; assay type: ADME, organism-based; details: in vivo, 1 h; outline: as §2
[10] = species on record: Rattus norvegicus; assay: Ratio of regional brain distribution of [18F]ACF radiolabeled compound in rat hippocampus to that of cerebellum after 60 min; assay type: ADME, organism-based; details: in vivo, 1 h; outline: as §3
[11] = species on record: Rattus norvegicus; assay: Organ distribution of [18F]-ACF radiolabeled compound in rat muscle after 240 min; assay type: ADME, organism-based, Muscle tissue; details: in vivo, 4 h; outline: as §4
[12] = system: Rattus norvegicus; assay: Ratio of effect of pretreatment with methylphenidate with a dose of 2 mg/kg (i.v.) on specific binding of [18F]-ACF in rat brain remainder to that of cerebellum; assay type: ADME, organism-based; parameters: dose 2 mg/kg, route intravenous; details: in vivo, iv; outline: as §6
[13] = species on record: Rattus norvegicus; assay: Organ distribution of [18F]ACF radiolabeled compound in rat blood after 120 min; assay type: ADME, organism-based; details: in vivo, 2 h; outline: as §2
[14] = species on record: Rattus norvegicus; assay: Ratio of regional brain distribution of [18F]-ACF radiolabeled compound in rat hippocampus to that of cerebellum after 2 min; assay type: ADME, organism-based; details: in vivo; outline: as §5
[15] = species on record: Rattus norvegicus; assay: Organ distribution of [18F]ACF radiolabeled compound in rat brain after 2 min; assay type: ADME, organism-based; details: in vivo; outline: as §2
[16] = species on record: Rattus norvegicus; assay: Ratio of regional brain distribution of [18F]-ACF radiolabeled compound in rat cortex to that of cerebellum after 240 min; assay type: ADME, organism-based; details: in vivo, 4 h; outline: as §5
[17] = species on record: Rattus norvegicus; assay: Organ distribution of [18F]-ACF radiolabeled compound in rat brain after 30 min; assay type: ADME, organism-based; details: in vivo, 0.5 h; outline: as §4
[18] = species on record: Rattus norvegicus; assay: Organ distribution of [18F]-ACF radiolabeled compound in rat liver after 60 min; assay type: ADME, organism-based; details: in vivo, 1 h; outline: as §4
[19] = system: Rattus norvegicus; assay: Ratio of effect of pretreatment with methylphenidate with a dose of 2 mg/kg (i.v.) on specific binding of [18F]ACF in rat brain cerebellum to that of cerebellum; assay type: ADME, organism-based; parameters: dose 2 mg/kg, route intravenous; details: in vivo, iv; outline: as §6
[20] = system: Rattus norvegicus; assay: Effect of pretreatment with nisoxatine with a dose of 2 mg/kg (i.v.) on specific binding of [18F]ACF in rat brain striatum; assay type: ADME, organism-based; parameters: dose 2 mg/kg, route intravenous; details: in vivo, iv; outline: as §1
[21] = species on record: Rattus norvegicus; assay: Regional brain distribution of [18F]ACF radiolabeled compound in rat cortex after 120 min; assay type: ADME, organism-based; details: in vivo, 2 h; outline: as §3
[22] = system: Rattus norvegicus; assay: Effect of pretreatment with methylphenidate with a dose of 2 mg/kg (i.v.) on specific binding of [18F]-ACF in rat brain striatum; assay type: ADME, organism-based; parameters: dose 2 mg/kg, route intravenous; details: in vivo, iv; outline: as §1
[23] = system: Rattus norvegicus; assay: Effect of pretreatment with nisoxatine with a dose of 2 mg/kg (i.v.) on specific binding of [18F]ACF in rat brain cortex; assay type: ADME, organism-based; parameters: dose 2 mg/kg, route intravenous; details: in vivo, iv; outline: as §1
[24] = species on record: Rattus norvegicus; assay: Regional brain distribution of [18F]ACF radiolabeled compound in rat cortex after 30 min; assay type: ADME, organism-based; details: in vivo, 0.5 h; outline: as §3
[25] = species on record: Rattus norvegicus; assay: Organ distribution of [18F]-ACF radiolabeled compound in rat muscle after 2 min; assay type: ADME, organism-based, Muscle tissue; details: in vivo; outline: as §4
[26] = Effect of pretreatment with nisoxatine with a dose of 2 mg/kg (i.v.) on specific binding of [18F]ACF in rat brain cerebellum; assay type: functional, organism-based; parameters: dose 2 mg/kg; outline: as §1
[27] = species on record: Rattus norvegicus; assay: Regional brain distribution of [18F]-ACF radiolabeled compound in rat cerebellum after 2 min; assay type: ADME, organism-based; details: in vivo; outline: as §3
[28] = species on record: Rattus norvegicus; assay: Ratio of regional brain distribution of [18F]-ACF radiolabeled compound in rat remainder to that of cerebellum after 30 min; assay type: ADME, organism-based; details: in vivo, 0.5 h; outline: as §3
[29] = species on record: Rattus norvegicus; assay: Organ distribution of [18F]-ACF radiolabeled compound in rat skin after 30 min; assay type: ADME, organism-based; details: in vivo, 0.5 h; outline: as §4
[30] = species on record: Rattus norvegicus; assay: Organ distribution of [18F]-ACF radiolabeled compound in rat spleen after 120 min; assay type: ADME, organism-based; details: in vivo, 2 h; outline: as §4
[31] = system: Rattus norvegicus; assay: Effect of pretreatment with methylphenidate with a dose of 2 mg/kg (i.v.) on specific binding of [18F]ACF in rat brain blood; assay type: ADME, organism-based; parameters: dose 2 mg/kg, route intravenous; details: in vivo, iv; outline: as §1
[32] = species on record: Rattus norvegicus; assay: Organ distribution of [18F]ACF radiolabeled compound in rat brain after 240 min; assay type: ADME, organism-based; details: in vivo, 4 h; outline: as §2
[33] = species on record: Rattus norvegicus; assay: Organ distribution of [18F]ACF radiolabeled compound in rat kidney after 30 min; assay type: ADME, organism-based; details: in vivo, 0.5 h; outline: as §2
[34] = system: Rattus norvegicus; assay: Ratio of effect of pretreatment with (+)-McN5652 with a dose of 2 mg/kg (i.v.) on specific binding of [18F]ACF in rat brain hypothalamus to that of cerebellum; assay type: ADME, organism-based; parameters: dose 2 mg/kg, route intravenous; details: in vivo, iv; outline: as §6
[35] = species on record: Rattus norvegicus; assay: Organ distribution of [18F]-ACF radiolabeled compound in rat muscle after 30 min; assay type: ADME, organism-based, Muscle tissue; details: in vivo, 0.5 h; outline: as §4
[36] = species on record: Rattus norvegicus; assay: Regional brain distribution of [18F]-ACF radiolabeled compound in rat cortex after 2 min; assay type: ADME, organism-based; details: in vivo; outline: as §3
[37] = system: Rattus norvegicus; assay: Effect of pretreatment with methylphenidate with a dose of 2 mg/kg (i.v.) on specific binding of [18F]ACF in rat brain cerebellum; dose/g; assay type: ADME, organism-based; parameters: dose 2 mg/kg, route intravenous; details: in vivo, iv; outline: as §1

Dose/g [1]: 0.41%
Dose/g [2]: 1.69 % dose/organ
Dose/g [3]: 0.7%
Dose/g [4]: 1.76 % dose/organ
Ratio [5]: 1
Ratio [6]: 2.5
Dose/g [7]: 0.29 % dose/organ
Dose/g [8]: 0.15%
Dose/g [9]: 0.11 % dose/organ
Ratio [10]: 2.91
Dose/g [11]: 2.08 % dose/organ
Ratio [12]: 2.23
Dose/g [13]: 3.2 % dose/organ
Ratio [14]: 1.24
Dose/g [15]: 3.27 % dose/organ
Ratio [16]: 1.52
Dose/g [17]: 1.28 % dose/organ
Dose/g [18]: 10.3 % dose/organ
Ratio [19]: 1
Dose/g [20]: 0.47%
Dose/g [21]: 0.09%
Dose/g [22]: 0.47%
Dose/g [23]: 0.37%
Dose/g [24]: 0.62%
Dose/g [25]: 14.3 % dose/organ
Dose/g [27]: 1.33%
Ratio [28]: 1.8
Dose/g [29]: 6.51 % dose/organ
Dose/g [30]: 0.06 % dose/organ
Dose/g [31]: 0.28%
Dose/g [32]: 0.06 % dose/organ
Dose/g [33]: 2.64 % dose/organ
Ratio [34]: 1.36
Dose/g [35]: 10.7 % dose/organ
Dose/g [36]: 2.31%
Dose/g [37]: 0.17%
SMILES: CN(C)Cc1ccccc1Sc1cc(F)c(Cl)cc1N
Dose/g [26]: 0.19%
